Reference: ChEMBL document CHEMBL4610084, “Antibacterial and ATP Synthesis Modulating Compounds from Salvia tingitana” (2020)
Values after ≈ are worked out from the molar mass of the structure shown.

Each molecule was assayed on Staphylococcus capitis (assay: Antibacterial activity against Methicillin-resistant Staphylococcus capitis MB71 after 24 hrs by microdilution assay). Settings: MB71, 24 h.
Type: functional
How it was run: (§1)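 Broth microdilution MIC, run as in an earlier cited report. Strains are clinical isolates identified by standard methods and MALDI-TOF; E. faecalis MB19 and MB51 are Ligurian seawater isolates. Highest concentration tested was 128 μg/mL. MICs are given in μg/mL and μM, with oxacillin and vancomycin as reference antibiotics.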
Molecule C=C[C@@](C)(O)CC[C@H]1C(=C)CC[C@H]2C(C)(C)CCC[C@]12C [MANOOL] has an MIC of over 128 µg/mL.

These molecules were tested on Staphylococcus hominis (assay: Antibacterial activity against Methicillin-resistant Staphylococcus hominis MB124 after 24 hrs by microdilution assay). Settings: MB124, 24 h.
Type: functional
How it was run: as §1
Molecule C=C[C@@](C)(O)CC[C@H]1C(=C)CC[C@H]2C(C)(C)CCC[C@]12C [MANOOL] has an MIC of over 128 µg/mL.

These molecules were tested on Enterococcus gallinarum (assay: Antibacterial activity against Vancomycin resistant Enterococcus gallinarum MB111 after 24 hrs by microdilution assay). Settings: MB111, 24 h.
Type: functional
How it was run: as §1
With C=C[C@@](C)(O)CC[C@H]1C(=C)CC[C@H]2C(C)(C)CCC[C@]12C [MANOOL] the MIC was 14 µM (≈ 4.07 µg/mL).

What follows are molecules tested on Enterococcus faecium (assay: Bacteriostatic activity against Enterococcus faecium MB152 assessed as ratio of reduction in bacterial growth by measuring order of magnitude at 4 times MIC by time kill assay). Settings: not given.
Type: functional
How it was run: (§2)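 Time-kill curves: viable cell counts of susceptible strains recorded with or without compound at 4 × MIC.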
In the case of C=C[C@@](C)(O)CC[C@H]1C(=C)CC[C@H]2C(C)(C)CCC[C@]12C [MANOOL], the Ratio was 1 - 2.

The molecules below were run on Staphylococcus lugdunensis (assay: Antibacterial activity against Staphylococcus lugdunensis MB96 after 24 hrs by microdilution assay). Settings: MB96, 24 h.
Type: functional
How it was run: (§3)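 Broth microdilution MIC against clinical or seawater-isolated strains (identified by standard procedures and MALDI-TOF), with compound solutions and testing as in earlier work. MIC reported in μg/mL and μM.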
With C=C[C@@](C)(O)CC[C@H]1C(=C)CC[C@H]2C(C)(C)CCC[C@]12C [MANOOL] the MIC was over 128 µg/mL.

The molecules below were run on Enterococcus faecalis (assay: Antibacterial activity against Vancomycin resistant Enterococcus faecalis MB1 after 24 hrs by microdilution assay). Settings: MB1, 24 h.
Type: functional
How it was run: as §1
C=C[C@@](C)(O)CC[C@H]1C(=C)CC[C@H]2C(C)(C)CCC[C@]12C [MANOOL] gave an MIC of 55 µM (≈ 16 µg/mL).

Each molecule was assayed on Enterococcus avium (assay: Antibacterial activity against Enterococcus avium MB119 after 24 hrs by microdilution assay). Settings: MB119, 24 h.
Type: functional
How it was run: as §3
C=C[C@@](C)(O)CC[C@H]1C(=C)CC[C@H]2C(C)(C)CCC[C@]12C [MANOOL] was tested, and the MIC was 28 µM (≈ 8.13 µg/mL).

These molecules were tested on Staphylococcus warneri (assay: Antibacterial activity against Methicillin-resistant Staphylococcus warneri MB74 after 24 hrs by microdilution assay). Settings: MB74, 24 h.
Type: functional
How it was run: as §1
C=C[C@@](C)(O)CC[C@H]1C(=C)CC[C@H]2C(C)(C)CCC[C@]12C [MANOOL] gave an MIC of over 128 µg/mL.

Species on record: Bos taurus
Test: Modulation of ATP synthase in bovine rod outer segments assessed as inhibition of ATP hydrolysis at 80 ug/ml in presence of Ap5A adenylate kinase inhibitor by pyruvate kinase/lactate dehydrogenase assay relative to control
Settings: not given
C=C[C@@](C)(O)CC[C@H]1C(=C)CC[C@H]2C(C)(C)CCC[C@]12C [MANOOL] was tested, and the inhibition was 92%.

The molecules below were run on Staphylococcus saprophyticus (assay: Antibacterial activity against Staphylococcus saprophyticus MB41 after 24 hrs by microdilution assay). Settings: MB41, 24 h.
Type: functional
How it was run: as §3
Molecule C=C[C@@](C)(O)CC[C@H]1C(=C)CC[C@H]2C(C)(C)CCC[C@]12C [MANOOL] has an MIC of over 128 µg/mL.

Each molecule was assayed on Staphylococcus simulans (assay: Antibacterial activity against Staphylococcus simulans MB94 after 24 hrs by microdilution assay). Settings: MB94, 24 h.
Type: functional
How it was run: as §3
In the case of C=C[C@@](C)(O)CC[C@H]1C(=C)CC[C@H]2C(C)(C)CCC[C@]12C [MANOOL], the MIC was over 128 µg/mL.

What follows are molecules tested on Staphylococcus epidermidis (assay: Antibacterial activity against Methicillin-resistant Staphylococcus epidermidis MB169 after 24 hrs by microdilution assay). Settings: MB169, 24 h.
Type: functional
How it was run: as §1
In the case of C=C[C@@](C)(O)CC[C@H]1C(=C)CC[C@H]2C(C)(C)CCC[C@]12C [MANOOL], the MIC was over 128 µg/mL.

The molecules below were run on Enterococcus faecium (assay: Modulation of ATP synthase in Enterococcus faecium MB152 assessed as inhibition of ATP production at 5 times MIC after 2 hrs by BacTiter-Glo Assay). Settings: not given.
How it was run: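 Whole-cell ATP assay. VRE strain grown overnight in Mueller Hinton broth at 37 °C, diluted 1:10^6 in fresh broth and grown 2 h, then adjusted by OD600. Manool added at 5 × MIC. Samples taken at 0 and 2 h and mixed 1:1 with BacTiter-Glo for 5 min at room temperature. Luminescence converted via an ATP standard curve (1–0.001 pmol) to pmol/cfu. Broth serves as negative control. Three experiments in triplicate, Student's t test.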
C=C[C@@](C)(O)CC[C@H]1C(=C)CC[C@H]2C(C)(C)CCC[C@]12C [MANOOL] was tested, and the inhibition was 30%.

What follows are molecules tested on Enterococcus faecium (assay: Antibacterial activity against Enterococcus faecium MB2 after 24 hrs by microdilution assay). Settings: MB2, 24 h.
Type: functional
How it was run: as §3
Work on C=C[C@@](C)(O)CC[C@H]1C(=C)CC[C@H]2C(C)(C)CCC[C@]12C [MANOOL] yielded an MIC of 14 µM (≈ 4.07 µg/mL).

What follows are molecules tested on Staphylococcus aureus (assay: Antibacterial activity against Methicillin-resistant Staphylococcus aureus MB18 after 24 hrs by microdilution assay). Settings: MB18, 24 h.
Type: functional
How it was run: as §1
C=C[C@@](C)(O)CC[C@H]1C(=C)CC[C@H]2C(C)(C)CCC[C@]12C [MANOOL] showed an MIC of over 128 µg/mL.

What follows are molecules tested on Enterococcus durans (assay: Antibacterial activity against Enterococcus durans MB113 after 24 hrs by microdilution assay). Settings: MB113, 24 h.
Type: functional
How it was run: as §3
With C=C[C@@](C)(O)CC[C@H]1C(=C)CC[C@H]2C(C)(C)CCC[C@]12C [MANOOL] the MIC was 55 µM (≈ 16 µg/mL).

These molecules were tested on Enterococcus faecalis (assay: Antibacterial activity against Vancomycin resistant Enterococcus faecalis MB19 after 24 hrs by microdilution assay). Settings: MB19, 24 h.
Type: functional
How it was run: as §1
In the case of C=C[C@@](C)(O)CC[C@H]1C(=C)CC[C@H]2C(C)(C)CCC[C@]12C [MANOOL], the MIC was 110 µM (≈ 32 µg/mL).

What follows are molecules tested on Enterococcus faecalis (assay: Antibacterial activity against Vancomycin resistant Enterococcus faecalis MB51 after 24 hrs by microdilution assay). Settings: MB51, 24 h.
Type: functional
How it was run: as §1
For C=C[C@@](C)(O)CC[C@H]1C(=C)CC[C@H]2C(C)(C)CCC[C@]12C [MANOOL], the MIC was 55 µM (≈ 16 µg/mL).

The molecules below were run on Enterococcus faecium (assay: Antibacterial activity against Enterococcus faecium MB152 after 24 hrs by microdilution assay). Settings: MB152, 24 h.
Type: functional
How it was run: as §3
Molecule C=C[C@@](C)(O)CC[C@H]1C(=C)CC[C@H]2C(C)(C)CCC[C@]12C [MANOOL] has an MIC of 28 µM (≈ 8.13 µg/mL).

Species on record: Bos taurus
Test: Modulation of ATP synthase in bovine rod outer segments assessed as inhibition of ATP production at 80 ug/ml in presence of Ap5A adenylate kinase inhibitor by luciferin/luciferase chemiluminescent method relative to control
Settings: not given
How it was run: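 Bovine rod OS (5 μg) preincubated 5 min at 37 °C in Tris/HCl pH 7.4 with KCl, EGTA, MgCl2, 0.6 mM ouabain, 0.25 mM Ap5A, 5 mM KH2PO4, 20 mM succinate, 0.35 mM NADH and ampicillin. Synthesis started with 0.1 mM ADP and stopped with perchloric acid. ATP read by luciferin/luciferase luminescence. Samples at 80 μg/mL; 30 μM resveratrol as positive control. Triplicates, ANOVA/Bonferroni.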
Molecule C=C[C@@](C)(O)CC[C@H]1C(=C)CC[C@H]2C(C)(C)CCC[C@]12C [MANOOL] has an inhibition of 60%.

Each molecule was assayed on Enterococcus faecalis (assay: Antibacterial activity against Enterococcus faecalis MB76 after 24 hrs by microdilution assay). Settings: MB76, 24 h.
Type: functional
How it was run: as §1
C=C[C@@](C)(O)CC[C@H]1C(=C)CC[C@H]2C(C)(C)CCC[C@]12C [MANOOL] was tested, and the MIC was 110 µM (≈ 32 µg/mL).

What follows are molecules tested on Enterococcus faecalis (assay: Bacteriostatic activity against Enterococcus faecalis MB1 assessed as ratio of reduction in bacterial growth at 4 times MIC by time kill assay). Settings: not given.
Type: functional
How it was run: as §2
With C=C[C@@](C)(O)CC[C@H]1C(=C)CC[C@H]2C(C)(C)CCC[C@]12C [MANOOL] the Ratio was 1 - 2.

What follows are molecules tested on Staphylococcus epidermidis (assay: Antibacterial activity against Methicillin-resistant Staphylococcus epidermidis MB165 after 24 hrs by microdilution assay). Settings: MB165, 24 h.
Type: functional
How it was run: as §1
For C=C[C@@](C)(O)CC[C@H]1C(=C)CC[C@H]2C(C)(C)CCC[C@]12C [MANOOL], the MIC was over 128 µg/mL.

These molecules were tested on Enterococcus faecium (assay: Antibacterial activity against Enterococcus faecium MB3 after 24 hrs by microdilution assay). Settings: MB3, 24 h.
Type: functional
How it was run: as §3
For C=C[C@@](C)(O)CC[C@H]1C(=C)CC[C@H]2C(C)(C)CCC[C@]12C [MANOOL], the MIC was 28 µM (≈ 8.13 µg/mL).

These molecules were tested on Staphylococcus aureus (assay: Antibacterial activity against Methicillin-resistant Staphylococcus aureus MB188 after 24 hrs by microdilution assay). Settings: MB188, 24 h.
Type: functional
How it was run: as §1
In the case of C=C[C@@](C)(O)CC[C@H]1C(=C)CC[C@H]2C(C)(C)CCC[C@]12C [MANOOL], the MIC was over 128 µg/mL.

Each molecule was assayed on Enterococcus casseliflavus (assay: Antibacterial activity against Vancomycin resistant Enterococcus casseliflavus MB159 after 24 hrs by microdilution assay). Settings: MB159, 24 h.
Type: functional
How it was run: as §1
C=C[C@@](C)(O)CC[C@H]1C(=C)CC[C@H]2C(C)(C)CCC[C@]12C [MANOOL] gave an MIC of 55 µM (≈ 16 µg/mL).

What follows are molecules tested on Staphylococcus haemolyticus (assay: Antibacterial activity against Methicillin-resistant Staphylococcus haemolyticus MB115 after 24 hrs by microdilution assay). Settings: MB115, 24 h.
Type: functional
How it was run: as §1
C=C[C@@](C)(O)CC[C@H]1C(=C)CC[C@H]2C(C)(C)CCC[C@]12C [MANOOL] showed an MIC of over 128 µg/mL.
